ChEMBL document CHEMBL4308828, “Fragment Based Optimization of Metabotropic Glutamate Receptor 2 (mGluR2) Positive Allosteric Modulators in the Absence of Structural Information” (J Med Chem, 2018)
Converted amounts (≈) assume the structure as drawn.

Tests used:
Cytochrome P450 1A2 = target: T1, Cytochrome P450 1A2 (Homo sapiens, UniProt P05177); assay: Inhibition of CYP1A2 (unknown origin); format: ADME
T1 sequence (P05177 whole entry): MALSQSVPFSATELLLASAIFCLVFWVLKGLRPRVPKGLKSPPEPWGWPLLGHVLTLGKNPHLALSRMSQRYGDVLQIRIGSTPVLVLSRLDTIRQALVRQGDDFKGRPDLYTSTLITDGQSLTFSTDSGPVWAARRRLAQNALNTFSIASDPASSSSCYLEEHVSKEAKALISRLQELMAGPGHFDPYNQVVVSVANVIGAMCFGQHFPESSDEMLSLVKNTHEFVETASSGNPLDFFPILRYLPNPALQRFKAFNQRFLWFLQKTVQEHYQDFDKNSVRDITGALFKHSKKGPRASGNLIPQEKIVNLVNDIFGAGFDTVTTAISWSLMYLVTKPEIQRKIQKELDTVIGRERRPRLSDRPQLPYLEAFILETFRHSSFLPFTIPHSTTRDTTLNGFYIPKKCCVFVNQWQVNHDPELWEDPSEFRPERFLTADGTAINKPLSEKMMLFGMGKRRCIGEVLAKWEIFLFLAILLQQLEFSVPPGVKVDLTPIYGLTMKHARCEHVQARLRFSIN

Cytochrome P450 2D6 = Cytochrome P450 2D6 (Homo sapiens, UniProt P10635); assay: Inhibition of CYP2D6 (unknown origin); format: ADME
[1] = Protein binding in mouse plasma; format: ADME, cell-free; details: read-out: PPB (converted)
[2] = Kinetic aqueous solubility of the compound in pH 7.4 solution; format: physicochemical; details: aqueous pH 7.4 solution, read-out: Kinetic_solubility
[3] = Intrinsic clearance in NMRI mouse liver microsomes at 2.5 uM; format: ADME, Microsome
Method in brief: (§1)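 Liver microsomes (0.5 mg/mL) of human, Wistar rat or NMRI mouse; compound 2.5 μM initial, incubated for various times. Intrinsic clearance (mL/min·g liver) taken as rate of compound consumption under first-order conditions, Clint = Vmax/KM or V/S when S ≪ KM.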

[4] = target: T2, Androgen receptor (Homo sapiens) (UniProt P10275); assay: Binding affinity to AR (unknown origin) at 10 uM relative to control
T2 sequence (whole entry): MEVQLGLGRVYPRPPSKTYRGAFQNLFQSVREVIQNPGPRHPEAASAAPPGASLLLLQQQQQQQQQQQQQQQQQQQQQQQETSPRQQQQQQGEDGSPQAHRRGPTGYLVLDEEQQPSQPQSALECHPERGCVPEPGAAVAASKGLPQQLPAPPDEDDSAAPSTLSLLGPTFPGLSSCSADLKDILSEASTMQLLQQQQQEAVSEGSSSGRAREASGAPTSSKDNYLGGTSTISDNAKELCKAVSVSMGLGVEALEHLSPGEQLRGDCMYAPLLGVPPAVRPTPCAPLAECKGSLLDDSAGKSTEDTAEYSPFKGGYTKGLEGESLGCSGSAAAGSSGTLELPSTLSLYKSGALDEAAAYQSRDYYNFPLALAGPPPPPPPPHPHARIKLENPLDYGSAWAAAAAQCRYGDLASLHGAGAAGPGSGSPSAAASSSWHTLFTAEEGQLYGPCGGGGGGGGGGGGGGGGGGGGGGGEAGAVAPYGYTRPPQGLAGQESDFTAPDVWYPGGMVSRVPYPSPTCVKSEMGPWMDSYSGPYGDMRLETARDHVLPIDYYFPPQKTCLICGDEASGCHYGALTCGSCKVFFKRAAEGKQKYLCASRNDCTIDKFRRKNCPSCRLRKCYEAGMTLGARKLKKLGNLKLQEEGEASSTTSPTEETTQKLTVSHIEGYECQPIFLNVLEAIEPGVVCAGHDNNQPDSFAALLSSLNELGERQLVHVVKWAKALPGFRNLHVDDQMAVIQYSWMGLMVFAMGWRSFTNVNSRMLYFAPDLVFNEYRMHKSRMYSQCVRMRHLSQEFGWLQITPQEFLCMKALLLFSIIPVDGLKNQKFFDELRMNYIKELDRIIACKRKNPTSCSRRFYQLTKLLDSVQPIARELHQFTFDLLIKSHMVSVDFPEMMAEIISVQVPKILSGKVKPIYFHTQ

[5] = Drug uptake in mouse brain at 30 mg/kg, po; format: ADME, organism-based; details: in vivo, read-out: Drug uptake
Method in brief: (§2)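 Mice dosed orally at 30 mg/kg; plasma, brain and unbound plasma concentrations measured.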

[6] = Lipophilicity, log D of the compound at pH 7.4; format: physicochemical; details: buffer
Mus musculus [7] = assay: Antipsychotic activity in ip dosed ddY mouse assessed as inhibition of PCP-induced hyperlocomotion pretreated followed by PCP addition measured after 60 mins by passive infrared sensor method; format: functional
Method in brief: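 Male ddY mice, 6 weeks old, acclimated 60 min in test cage, dosed i.p., then immediately PCP 2.5 mg/kg s.c.; locomotor activity recorded 60 min by passive infrared sensor system; ED50 reported.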

Cytochrome P450 2C9 = Cytochrome P450 2C9 (Homo sapiens, UniProt P11712); assay: Inhibition of CYP2C9 (unknown origin); format: ADME
Homo sapiens = species on record: Homo sapiens; assay: Binding affinity to sodium channel site 2 (unknown origin) at 10 uM relative to control
[8] = Plasma concentration in mouse at 30 mg/kg, po; format: ADME, organism-based; details: in vivo; method in brief: as §2
Cytochrome P450 3A4 = Cytochrome P450 3A4 (Homo sapiens, UniProt P08684); assay: Inhibition of CYP3A4 (unknown origin); format: ADME
[9] = Intrinsic clearance in Wistar rat liver microsomes at 2.5 uM; format: ADME, Microsome; method in brief: as §1
[10] = Protein binding in rat plasma; format: ADME, cell-free; details: read-out: PPB (converted)
[11] = target: Metabotropic glutamate receptor 2 (Homo sapiens, UniProt Q14416); assay: Positive allosteric modulation of human mGluR2 expressed in human Chem1 cells assessed as increase in glutamate-induced intracellular calcium influx preincubated for 30 mins followed by glutamate addition by calcium-5 dye based fluorometric assay; format: functional, cell-based
Method in brief: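 Chem-1 cells stably expressing human mGlu2, 30000 cells/well, overnight at 37 °C. Loaded with Calcium 5 dye (30 min, 37 °C) in buffer with GPT/pyruvate, washed, then compound or vehicle 30 min at 37 °C. Glutamate at EC5-EC20 added after 20 s baseline; fluorescence 485/525 nm read 40 s. ΔF/F from multiple wells; sigmoid fits give EC50, three independent experiments. Final DMSO 1%.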

[12] = target: T3, Nuclear receptor subfamily 1 group I member 2 (Homo sapiens, UniProt O75469); assay: Activation of PXR (unknown origin) assessed as CYP induction; format: ADME
T3 sequence (O75469 whole entry): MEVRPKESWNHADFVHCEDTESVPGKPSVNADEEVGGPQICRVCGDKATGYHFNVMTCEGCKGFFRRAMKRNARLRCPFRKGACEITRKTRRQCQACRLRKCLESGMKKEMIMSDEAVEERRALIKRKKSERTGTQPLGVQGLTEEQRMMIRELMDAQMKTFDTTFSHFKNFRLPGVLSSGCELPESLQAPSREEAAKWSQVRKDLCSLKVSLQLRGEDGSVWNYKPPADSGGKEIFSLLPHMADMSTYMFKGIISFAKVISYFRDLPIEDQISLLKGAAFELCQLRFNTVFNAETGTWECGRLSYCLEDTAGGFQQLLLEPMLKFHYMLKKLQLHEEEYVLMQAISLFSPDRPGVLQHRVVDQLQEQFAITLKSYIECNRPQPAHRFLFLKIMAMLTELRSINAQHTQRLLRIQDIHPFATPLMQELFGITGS

[13] = Intrinsic clearance in human liver microsomes at 2.5 uM; format: ADME, Microsome; method in brief: as §1
[14] = Unbound plasma concentration in mouse at 30 mg/kg, po; format: ADME, organism-based; details: in vivo; method in brief: as §2
Mus musculus [15] = assay: Inhibition of DOI-induced head twitches in ip dosed ddY mouse pretreated for 20 mins followed by DOI addition measured after 8 mins; format: functional
Method in brief: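 Male ddY mice, 6 weeks old, dosed i.p. 20 min before DOI 0.75 mg/kg s.c.; head twitches counted in transparent cylinder from 10 to 18 min after DOI.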

Chain of Metabotropic glutamate receptor 2 (Q14416 whole entry): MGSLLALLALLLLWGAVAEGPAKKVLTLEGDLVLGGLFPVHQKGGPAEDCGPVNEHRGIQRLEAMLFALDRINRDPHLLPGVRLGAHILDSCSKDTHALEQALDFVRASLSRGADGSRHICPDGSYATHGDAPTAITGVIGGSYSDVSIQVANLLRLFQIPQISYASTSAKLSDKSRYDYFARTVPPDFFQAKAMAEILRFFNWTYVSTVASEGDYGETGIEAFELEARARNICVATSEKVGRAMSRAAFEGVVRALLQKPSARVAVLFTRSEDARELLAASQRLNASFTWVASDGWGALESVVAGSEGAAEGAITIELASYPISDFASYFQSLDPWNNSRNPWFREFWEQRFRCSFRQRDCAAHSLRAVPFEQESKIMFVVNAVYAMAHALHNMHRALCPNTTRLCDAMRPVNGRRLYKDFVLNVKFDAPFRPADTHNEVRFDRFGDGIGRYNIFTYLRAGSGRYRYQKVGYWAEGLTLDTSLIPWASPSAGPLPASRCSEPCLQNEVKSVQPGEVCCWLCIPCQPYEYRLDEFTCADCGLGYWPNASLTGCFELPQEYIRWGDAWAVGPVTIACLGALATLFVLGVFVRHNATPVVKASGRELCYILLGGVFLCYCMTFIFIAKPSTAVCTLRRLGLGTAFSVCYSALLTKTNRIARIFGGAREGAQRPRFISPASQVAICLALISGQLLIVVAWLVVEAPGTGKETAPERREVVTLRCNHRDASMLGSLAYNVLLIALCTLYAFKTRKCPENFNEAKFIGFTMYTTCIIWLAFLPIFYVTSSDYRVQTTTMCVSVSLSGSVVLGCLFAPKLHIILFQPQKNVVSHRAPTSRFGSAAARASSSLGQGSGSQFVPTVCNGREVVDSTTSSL
Chain of Cytochrome P450 3A4 (P08684 whole entry): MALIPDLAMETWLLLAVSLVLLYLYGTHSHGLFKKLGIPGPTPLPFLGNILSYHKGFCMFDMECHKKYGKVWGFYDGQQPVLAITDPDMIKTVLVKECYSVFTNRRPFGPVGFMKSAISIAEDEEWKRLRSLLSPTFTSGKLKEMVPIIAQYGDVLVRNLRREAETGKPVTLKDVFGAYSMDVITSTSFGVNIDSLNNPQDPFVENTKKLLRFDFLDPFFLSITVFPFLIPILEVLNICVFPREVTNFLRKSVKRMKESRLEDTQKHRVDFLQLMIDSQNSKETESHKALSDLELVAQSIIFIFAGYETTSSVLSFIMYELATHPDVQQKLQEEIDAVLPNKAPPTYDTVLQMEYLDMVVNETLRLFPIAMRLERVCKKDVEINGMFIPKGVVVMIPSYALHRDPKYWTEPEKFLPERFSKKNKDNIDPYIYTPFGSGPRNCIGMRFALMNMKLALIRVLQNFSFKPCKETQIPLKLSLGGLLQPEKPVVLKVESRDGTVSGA
Chain of Cytochrome P450 2D6 (P10635 whole entry): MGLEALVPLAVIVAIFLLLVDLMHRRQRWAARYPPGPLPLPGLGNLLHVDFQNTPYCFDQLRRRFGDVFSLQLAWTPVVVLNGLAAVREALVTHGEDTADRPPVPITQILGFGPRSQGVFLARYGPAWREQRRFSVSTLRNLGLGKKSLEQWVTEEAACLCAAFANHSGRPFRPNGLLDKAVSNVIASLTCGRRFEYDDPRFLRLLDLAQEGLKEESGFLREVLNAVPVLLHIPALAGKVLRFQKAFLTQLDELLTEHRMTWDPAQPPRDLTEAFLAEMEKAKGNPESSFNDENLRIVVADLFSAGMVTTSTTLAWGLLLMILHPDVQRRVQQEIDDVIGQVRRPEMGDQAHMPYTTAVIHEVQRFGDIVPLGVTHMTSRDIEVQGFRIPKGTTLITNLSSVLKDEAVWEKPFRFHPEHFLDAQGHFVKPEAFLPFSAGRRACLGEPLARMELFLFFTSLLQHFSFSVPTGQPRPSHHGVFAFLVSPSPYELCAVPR
Chain of Cytochrome P450 2C9 (P11712 whole entry): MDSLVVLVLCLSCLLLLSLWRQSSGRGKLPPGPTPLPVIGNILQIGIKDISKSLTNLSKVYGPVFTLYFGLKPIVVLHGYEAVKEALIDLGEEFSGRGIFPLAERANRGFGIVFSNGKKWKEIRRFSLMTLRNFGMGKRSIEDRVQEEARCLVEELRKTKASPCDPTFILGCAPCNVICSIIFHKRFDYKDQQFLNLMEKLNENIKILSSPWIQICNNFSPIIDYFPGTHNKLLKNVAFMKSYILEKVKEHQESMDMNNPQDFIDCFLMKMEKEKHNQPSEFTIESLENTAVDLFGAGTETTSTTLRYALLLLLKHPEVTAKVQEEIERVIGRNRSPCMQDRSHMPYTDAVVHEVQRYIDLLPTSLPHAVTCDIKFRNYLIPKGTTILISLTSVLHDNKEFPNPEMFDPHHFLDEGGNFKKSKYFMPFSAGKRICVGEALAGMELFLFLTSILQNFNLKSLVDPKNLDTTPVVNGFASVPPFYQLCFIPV

SMILES	IC50 (Cytochrome P450 1A2) [µM]	IC50 (Cytochrome P450 2D6) [µM]	fraction unbound [1]	solubility kinetic [2] [µg/mL]	Intrinsic clearance [3] [mL/min/g]	Activity [4] [%]	concentration [5] [nM]	logD [6]	ED50 (Mus musculus [7]) [mg/kg]	IC50 (Cytochrome P450 2C9) [µM]	Activity (Homo sapiens) [%]	concentration [8] [nM]	IC50 (Cytochrome P450 3A4) [µM]	Intrinsic clearance [9] [mL/min/g]	fraction unbound [10]	EC50 [11] [µM]	MEC [12] [µM]	Intrinsic clearance [13] [mL/min/g]	Cp(f) [14] [nM]	ED50 (Mus musculus [15]) [mg/kg]
Fc1cc(Cl)ccc1-c1ccc(Cn2nnc3ccccc32)cn1	> 10	> 10	0.008	3 (≈ 8.86 µM)	3.4	77	1400	5.48	> 100	6.6	50	2000	> 10	0.8	0.006	0.05	7.7	0.01	15	
FC(F)(F)c1cccc2c1nnn2CC1CC1	> 10	> 10	0.145	409 (≈ 1700 µM)	1.4		13100	3.08	57.6	> 10		12100	> 10	0.3	0.1	0.148	7	0.3	1750	29.7
